Test results reported in ChEMBL document CHEMBL4689842, “EUbOPEN Chemogenomics Library wave 1” (2021).

Tested on: Fibroblast
Assay: Multiplex assay against human fibroblast
Format: toxicity, cell-based
Method in brief: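 Live cells carried four stains from seeding: Hoechst33342, BioTracker Green Microtubule Cytoskeleton Dye, MitoTracker Red and Annexin V Alexa Fluor 680. They were imaged on a CQ1 microscope at 37°C and 5% CO2 after compound addition. Using CellPathfinder machine-learning gating, cells were split into Hoechst high-intensity objects or normal cells, normal cells into healthy, pyknosed or fragmented nuclei, and pyknosed cells into mitotic or apoptotic; tubulin, mitochondrial-mass and membrane-permeability phenotypes are per cents of healthy-nucleus cells.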

[1] = 12 h, 1 µM, compound concentration 1 uM, replicate 1
[2] = 12 h, 1 µM, compound concentration 1 uM, replicate 2
[3] = 12 h, 10 µM, compound concentration 10 uM, replicate 1
[4] = 12 h, 10 µM, compound concentration 10 uM, replicate 2
[5] = 24 h, 1 µM, compound concentration 1 uM, replicate 1
[6] = 24 h, 1 µM, compound concentration 1 uM, replicate 2
[7] = 24 h, 10 µM, compound concentration 10 uM, replicate 1
[8] = 24 h, 10 µM, compound concentration 10 uM, replicate 2
[9] = 48 h, 1 µM, compound concentration 1 uM, replicate 1
[10] = 48 h, 1 µM, compound concentration 1 uM, replicate 2
[11] = 48 h, 10 µM, compound concentration 10 uM, replicate 1
[12] = 48 h, 10 µM, compound concentration 10 uM, replicate 2

## Cc1ccc(S(=O)(=O)NC2c3ccccc3Oc3ccccc32)cc1
[1]
  Population Apoptotic (%): 57%
  Population Fragmented Nuclei (%): 25%
  Population Healthy Nuclei (%): 46%
  Population Hoechst High Intensity Objects (%): 11%
  Population Membrane Permeable-Phenotype (%): 25%
  Population Mitochondria Different-Phenotype (%): 6%
  Population Mitotic Cells (%): 42%
  Population Normal (%): 88%
  Population Pyknosed Nuclei (%): 27%
  Population Tubulin-Different-Phenotype (%): 27%
  Total Cell Count: 105
[2]
  Population Apoptotic (%): 0%
  Population Fragmented Nuclei (%): 10%
  Population Healthy Nuclei (%): 76%
  Population Hoechst High Intensity Objects (%): 4%
  Population Membrane Permeable-Phenotype (%): 0%
  Population Mitochondria Different-Phenotype (%): 16%
  Population Mitotic Cells (%): 100%
  Population Normal (%): 95%
  Population Pyknosed Nuclei (%): 12%
  Population Tubulin-Different-Phenotype (%): 2%
  Total Cell Count: 49
[3]
  Population Apoptotic (%): 80%
  Population Fragmented Nuclei (%): 41%
  Population Healthy Nuclei (%): 41%
  Population Hoechst High Intensity Objects (%): 17%
  Population Membrane Permeable-Phenotype (%): 56%
  Population Mitochondria Different-Phenotype (%): 54%
  Population Mitotic Cells (%): 20%
  Population Normal (%): 82%
  Population Pyknosed Nuclei (%): 16%
  Population Tubulin-Different-Phenotype (%): 17%
  Total Cell Count: 218
[4]
  Population Apoptotic (%): 95%
  Population Fragmented Nuclei (%): 42%
  Population Healthy Nuclei (%): 34%
  Population Hoechst High Intensity Objects (%): 6%
  Population Membrane Permeable-Phenotype (%): 44%
  Population Mitochondria Different-Phenotype (%): 0%
  Population Mitotic Cells (%): 4%
  Population Normal (%): 93%
  Population Pyknosed Nuclei (%): 23%
  Population Tubulin-Different-Phenotype (%): 50%
  Total Cell Count: 106
[5]
  Population Apoptotic (%): 50%
  Population Fragmented Nuclei (%): 26%
  Population Healthy Nuclei (%): 51%
  Population Hoechst High Intensity Objects (%): 19%
  Population Membrane Permeable-Phenotype (%): 28%
  Population Mitochondria Different-Phenotype (%): 10%
  Population Mitotic Cells (%): 50%
  Population Normal (%): 80%
  Population Pyknosed Nuclei (%): 22%
  Population Tubulin-Different-Phenotype (%): 53%
  Total Cell Count: 119
[6]
  Population Apoptotic (%): 25%
  Population Fragmented Nuclei (%): 5%
  Population Healthy Nuclei (%): 88%
  Population Hoechst High Intensity Objects (%): 7%
  Population Membrane Permeable-Phenotype (%): 7%
  Population Mitochondria Different-Phenotype (%): 15%
  Population Mitotic Cells (%): 75%
  Population Normal (%): 92%
  Population Pyknosed Nuclei (%): 6%
  Population Tubulin-Different-Phenotype (%): 13%
  Total Cell Count: 65
[7]
  Population Apoptotic (%): 75%
  Population Fragmented Nuclei (%): 35%
  Population Healthy Nuclei (%): 53%
  Population Hoechst High Intensity Objects (%): 16%
  Population Membrane Permeable-Phenotype (%): 64%
  Population Mitochondria Different-Phenotype (%): 43%
  Population Mitotic Cells (%): 25%
  Population Normal (%): 83%
  Population Pyknosed Nuclei (%): 11%
  Population Tubulin-Different-Phenotype (%): 28%
  Total Cell Count: 170
[8]
  Population Apoptotic (%): 100%
  Population Fragmented Nuclei (%): 10%
  Population Healthy Nuclei (%): 68%
  Population Hoechst High Intensity Objects (%): 4%
  Population Membrane Permeable-Phenotype (%): 20%
  Population Mitochondria Different-Phenotype (%): 14%
  Population Mitotic Cells (%): 0%
  Population Normal (%): 95%
  Population Pyknosed Nuclei (%): 21%
  Population Tubulin-Different-Phenotype (%): 43%
  Total Cell Count: 84
[9]
  Population Apoptotic (%): 42%
  Population Fragmented Nuclei (%): 33%
  Population Healthy Nuclei (%): 50%
  Population Hoechst High Intensity Objects (%): 19%
  Population Membrane Permeable-Phenotype (%): 22%
  Population Mitochondria Different-Phenotype (%): 4%
  Population Mitotic Cells (%): 57%
  Population Normal (%): 80%
  Population Pyknosed Nuclei (%): 15%
  Population Tubulin-Different-Phenotype (%): 37%
  Total Cell Count: 111
[10]
  Population Apoptotic (%): 75%
  Population Fragmented Nuclei (%): 17%
  Population Healthy Nuclei (%): 75%
  Population Hoechst High Intensity Objects (%): 14%
  Population Membrane Permeable-Phenotype (%): 15%
  Population Mitochondria Different-Phenotype (%): 6%
  Population Mitotic Cells (%): 25%
  Population Normal (%): 85%
  Population Pyknosed Nuclei (%): 6%
  Population Tubulin-Different-Phenotype (%): 34%
  Total Cell Count: 68
[11]
  Population Apoptotic (%): 42%
  Population Fragmented Nuclei (%): 27%
  Population Healthy Nuclei (%): 66%
  Population Hoechst High Intensity Objects (%): 7%
  Population Membrane Permeable-Phenotype (%): 20%
  Population Mitochondria Different-Phenotype (%): 2%
  Population Mitotic Cells (%): 57%
  Population Normal (%): 92%
  Population Pyknosed Nuclei (%): 5%
  Population Tubulin-Different-Phenotype (%): 26%
  Total Cell Count: 133
[12]
  Population Apoptotic (%): 80%
  Population Fragmented Nuclei (%): 20%
  Population Healthy Nuclei (%): 72%
  Population Hoechst High Intensity Objects (%): 14%
  Population Membrane Permeable-Phenotype (%): 25%
  Population Mitochondria Different-Phenotype (%): 3%
  Population Mitotic Cells (%): 20%
  Population Normal (%): 85%
  Population Pyknosed Nuclei (%): 6%
  Population Tubulin-Different-Phenotype (%): 50%
  Total Cell Count: 84
